Compound activity (PubChem BioAssay)
IMP-1 inhibitor – blocks Pseudomonas aeruginosa IMP-1 metallo-beta-lactamase | purified IMP-1, nitrocefin hydrolysis, epi-absorbance fluorescence | inhibition, % at 5.6 µM | 290,000 tested, 0.45% active;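 active = inhibition above the mean plus 3 SD of all compounds in the same screening run, cut at about 4.5% in these data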;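 also: 0% = IMP-1 with DMSO and 100% = DMSO wells lacking enzyme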
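assay system = purified recombinant IMP-1 metallo-beta-lactamase enzyme | schedule = 15 min preincubation plus 25 min reaction at 25 °C | signal = Epi-absorbance fluorescence, 480 nm excitation, 530 nm emission | read-out basis = percent inhibition from optical density relative to buffer-blank wells | controls = IMP-1 with DMSO as 0%, enzyme-free DMSO as 100%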
core dimer inh – HCV core protein dimerization inhibition; TR-FRET GST/Flag-core106 dimerization, 1536-well; 300,000 tested, 0.33% active; inhibition, % at 5 µM;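 active = inhibition above the mean of all tested compounds plus 3 SD, set per screening campaign, cut at about 45% in these data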
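Material: GST/Flag-tagged HCV core106 proteins. Incubation: 4 h, 22.5 °C incubation. Read-out basis: inhibition (%) from 671 over 617 nm ratio. Measured by: TR-FRET, excitation 340 nm, emission 617 and 671 nm.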
NadD inh – NadD (S. aureus) enzyme inhibition. purified NadD enzyme, colorimetric absorbance read-out. inhibition, % at 20 µM. 360,000 tested, 0.78% active; in the data active = inhibition above about 26%
VIM-2 inh – inhibitors of Pseudomonas aeruginosa VIM-2 metallo-beta-lactamase; inhibition, % at 5.6 µM; 290,000 tested, 0.89% active; purified VIM-2, nitrocefin hydrolysis, epi-absorbance fluorescence;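 active = inhibition above the mean of all tested compounds plus 3 SD, cutoff set per screening run, cut at about 7.5% in these data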;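 also: red hydrolysis product quenches plate fluorescence so inhibitors raise well fluorescence; 0% = enzyme with DMSO and 100% = DMSO without enzyme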
Active calls of the source: *; · = no result given. Hits are enriched below; roughly 1.9% of the tested compounds scored in any of these assays.

SMILES	IMP-1 inhibitor	core dimer inh	NadD inh	VIM-2 inh
COc1ccccc1OCC(=O)Nc1cccc(-c2nnc(-c3ccco3)o2)c1	-2.0	3.5	-5.3	-2.5
Cc1c(NC(=O)COC(=O)c2cc3c4ccccc4n(C)c3s2)c(=O)n(-c2ccccc2)n1C	4.8*	17.4	13.8	2.5
Cc1[nH]n(-c2ccccc2)c(=O)c1N=Nc1cccc([N+](=O)[O-])c1	-7.4	5.9	-2.9	-4.8
COC(=O)Nc1ccc(S(=O)(=O)N2CCC(C(=O)NCc3ccc4c(c3)OCO4)CC2)cc1	·	·	-2.3	·
CC(C)OC(=O)C(C(=O)C(F)(F)F)c1cc(NS(=O)(=O)c2ccc3ccccc3c2)c2ccccc2c1O (stereo not drawn)	9.1*	25.8	55.4*	2.6
CCOC(=O)C1=C(C)Nc2sc(C(=O)c3ccc(F)cc3)c(N)c2C1c1ccc(C(=O)OC)cc1 (stereo not drawn)	-3.4	6.2	20.1	7.1
COc1cccc(C2/C(=C(/O)c3ccccc3)C(=O)C(=O)N2Cc2ccco2)c1 (stereo not drawn)	-3.1	7.7	6.5	-0.3
Cc1cccn2c(=O)c3cc(C(=O)NCc4ccco4)c(=N)n(C4CCCC4)c3nc12	-3.7	19.3	-3.0	8.2*
COc1cccc(-n2c(SCc3cc(=O)oc4cc(O)c(O)cc34)nc3ccccc3c2=O)c1	-2.0	8.1	64.5*	6.5
COC(=O)c1c(-c2cccs2)csc1NC(=O)c1cccnc1	-2.8	6.3	-7.5	11.1*
Cc1ccc2nc(C)c3c(c2c1)N(c1ccc(F)cc1)CC3	-1.1	1.1	-4.4	10.9*
O=[N+]([O-])c1cccc2c3c([nH]c12)CCCC3	-3.6	-2.8	-7.9	0.0
COc1ccc(/C=C2/SC(=O)N(CCC(=O)Nc3ccc(C)cc3)C2=O)cc1OC	0.3	5.4	·	-0.9
O=[N+]([O-])c1ccc(C(O)C23CN4CN(CN(C4)C2)C3)cc1 (stereo not drawn)	-3.8	-1.5	-4.2	-1.1
COc1ccc(NC(=O)c2ccc(-c3ccc([N+](=O)[O-])cc3)o2)cc1	-2.6	2.2	-0.8	-1.4
Cc1cc2cc(CNC(=O)c3ccc(S(=O)(=O)N4CCCCC4)cc3)ccc2[nH]1	-3.1	-3.0	3.0	-3.9
CCOC(=O)C1CCN(S(=O)(=O)c2ccc3c(c2)CCN3C(=O)C2CCC2)CC1	-5.0	9.5	0.4	-1.8
O=C(N/N=C/c1ccc(O)cc1O)c1ccc(NC(=O)C2CCCCC2)cc1	-3.4	-3.5	11.8	-3.9
COc1ccc(-c2ccc(C(=O)Nc3ccc(Cl)cc3)c3occc23)c(C)c1	·	·	-2.4	·
Cc1onc(-c2ccccc2)c1C(=O)/C=C/N(C)C	-1.1	0.7	-2.6	-1.3
Cc1cc(C(=O)N/N=C\c2cc(C(C)(C)C)ccc2O)n[nH]1	-2.6	0.3	-0.7	-5.8
S=c1[nH]nc(-c2ccncc2)n1CC1CCCO1 (stereo not drawn)	-6.2	8.2	5.4	11.3*
COCCn1c(C)cc(C(=O)CSc2nncn2-c2ccccc2)c1C	5.0*	-3.2	2.3	2.0
S=c1[nH]nc(C2CCCCC2)n1Cc1ccccc1	-2.9	0.6	-2.8	9.3*
COC/C=C/C1=CC2=CC(=O)C(C)(OC(=O)c3cnc4ccccc4n3)C(=O)C2=CN1Cc1ccc(OC)cc1 (stereo not drawn)	·	37.1	12.6	·
SMILES	IMP-1 inhibitor	core dimer inh	NadD inh	VIM-2 inh
COc1ccc2[nH]c3c(C)c4ccncc4c(C)c3c2c1	0.2	-30.4	36.5*	3.1
O=C1c2cccc3cccc(c23)C(=O)N1CCc1ccccc1	-3.2	7.3	-1.4	-2.2
CCN=c1scc(C)n1/N=C/c1cc(Br)c(O)c(OC)c1	-4.4	-6.1	35.3*	-3.0
CCOCc1nnc(NC(=O)C2CC(=O)N(C3CCCC3)C2)s1 (stereo not drawn)	-5.2	4.5	-13.3	-1.4
Cc1cc(C)nc(N(C#N)CN2C(=O)c3ccccc3S2(=O)=O)n1	8.8*	-5.5	2.5	4.0
Nc1ccc(CCn2ccnc2)cc1	0.9	6.7	34.3*	-3.6
C/C=C/C=C\C(=O)Nc1cccc(C2=NOC3(C2)C[C@H](C(N)=O)N(C(=O)CC#N)C3)c1 (stereo partly drawn)	·	28.2	7.4	·
CC1(C)OC(=O)C(=Cc2ccc(-c3ccc(S(N)(=O)=O)cc3)o2)C(=O)O1	34.3*	2.7	4.2	1.1
Oc1ccc(N=Nc2ccc3c(c2)OCCO3)c2ncccc12	-5.2	-2.6	27.2*	-5.7
COc1cc(C(=O)Nc2nnc(Cc3ccccc3)s2)cc(OC)c1OC	-2.7	·	-0.8	-2.6
Cn1nnnc1SCc1cccc(CSc2nnnn2C)n1	5.3*	-2.4	-4.7	-0.3
O=C(Cc1cccs1)Nc1nnc(Cc2ccccc2)s1	-1.0	82.6*	-1.9	-5.0
Cc1c(CC(=O)O)c(=O)oc2c(C)c(OCc3ccccc3Br)ccc12	6.9*	12.5	25.8	0.6
Cc1c(N=Nc2c(-c3ccc([N+](=O)[O-])cc3)[nH]n(C(N)=S)c2=O)cccc1[N+](=O)[O-]	-5.3	·	80.7*	-6.6
